Results from ChEMBL document CHEMBL1137781, “Synthesis and preclinical evaluation of novel PET probes for P-glycoprotein function and expression” (J Med Chem, 2009).

Assays:
[1] = Biodistribution in Wistar rat fat at 40+/-4 MBq, iv after 80 mins; type: ADME, organism-based, Adipose tissue; settings: in vivo
Method in brief: (§1)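 Male Wistar rats (12 h light/dark, chow ad libitum) were fitted with a femoral arterial cannula under isoflurane. They were pretreated via tail vein with saline, cyclosporin A (50 mg/kg), or nonradioactive tracer compound (15 mg/kg; 10 mg/mL in saline with 35% ethanol). The 11C tracer was then given via penile vein, followed by 76 min microPET. Animals were then terminated; excised tissues were weighed and gamma-counted with decay correction. Values are SUVs (tissue MBq/g × body weight g / injected MBq).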

Lung = assay: Biodistribution in 50 mg/kg cyclosporin A pretreated Wistar rat lung at 27+/-2 MBq, iv after 80 mins; type: ADME, organism-based; set-up: dose 50 mg/kg, route intravenous; settings: in vivo
Plasma [2] = assay: Biodistribution in 50 mg/kg cyclosporin A pretreated Wistar rat plasma at 27+/-2 MBq, iv after 80 mins; type: ADME, organism-based; set-up: dose 50 mg/kg, route intravenous; settings: in vivo
Kidney = assay: Biodistribution in Wistar rat kidney at 40+/-4 MBq, iv after 80 mins; type: ADME, organism-based; settings: in vivo; method in brief: as §1
[3] = Biodistribution in 50 mg/kg cyclosporin A pretreated Wistar rat entorhinal cortex at 27+/-2 MBq, iv after 80 mins; type: ADME, organism-based; set-up: dose 50 mg/kg, route intravenous; settings: in vivo
Method in brief: (§2)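 Male Wistar rats pretreated via tail vein with saline or cyclosporin A (50 mg/kg, commercial solution), then given the [11C] tracer via penile vein. After microPET scanning the anesthetized rats were killed. Tissues were excised and weighed, and blood was centrifuged into plasma and cells. γ counting with decay correction. Results as SUV (tissue MBq/g × body weight/injected dose).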

[4] = Biodistribution in 50 mg/kg cyclosporin A pretreated Wistar rat fat at 27+/-2 MBq, iv after 80 mins; type: ADME, organism-based, Adipose tissue; set-up: dose 50 mg/kg, route intravenous; settings: in vivo; method in brief: as §2
[5] = Biodistribution in Wistar rat amygdala at 40+/-4 MBq, iv after 80 mins; type: ADME, organism-based; settings: in vivo
Brain [6] = assay: Biodistribution in 50 mg/kg cyclosporin A pretreated Wistar rat brain at 27+/-2 MBq, iv after 25 mins; type: ADME, organism-based; set-up: dose 50 mg/kg, route intravenous; settings: in vivo
Method in brief: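 Male Wistar rats pretreated with saline or cyclosporin A (50 mg/kg, tail vein), then given the [11C] tracer via penile vein. Dynamic microPET with a whole-brain 3D ROI. SUV read from the time-activity curve at 25 min, assuming 1 g/mL tissue density. Mean ± SEM.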

Colon = assay: Biodistribution in Wistar rat colon at 40+/-4 MBq, iv after 80 mins; type: ADME, organism-based; settings: in vivo; method in brief: as §1
Cerebellum = assay: Biodistribution in 50 mg/kg cyclosporin A pretreated Wistar rat cerebellum at 27+/-2 MBq, iv after 80 mins; type: ADME, organism-based; set-up: dose 50 mg/kg, route intravenous; settings: in vivo; method in brief: as §2
Hippocampus [7] = assay: Biodistribution in 50 mg/kg cyclosporin A pretreated Wistar rat hippocampus at 27+/-2 MBq, iv after 80 mins; type: ADME, organism-based; set-up: dose 50 mg/kg, route intravenous; settings: in vivo
Bone = assay: Biodistribution in Wistar rat bone at 40+/-4 MBq, iv after 80 mins; type: ADME, organism-based, Bone element; settings: in vivo
Plasma [8] = assay: Biodistribution in Wistar rat plasma at 40+/-4 MBq, iv after 80 mins; type: ADME, organism-based; settings: in vivo
Duodenum = assay: Biodistribution in 50 mg/kg cyclosporin A pretreated Wistar rat duodenum at 27+/-2 MBq, iv after 80 mins; type: ADME, organism-based; set-up: dose 50 mg/kg, route intravenous; settings: in vivo; method in brief: as §2
Spleen = assay: Biodistribution in 50 mg/kg cyclosporin A pretreated Wistar rat spleen at 27+/-2 MBq, iv after 80 mins; type: ADME, organism-based; set-up: dose 50 mg/kg, route intravenous; settings: in vivo
Brain [9] = assay: Biodistribution in Wistar rat brain at 40+/-4 MBq, iv after 25 mins; type: ADME, organism-based; settings: in vivo
[10] = Biodistribution in 50 mg/kg cyclosporin A pretreated Wistar rat frontal cortex at 27+/-2 MBq, iv after 80 mins; type: ADME, organism-based; set-up: dose 50 mg/kg, route intravenous; settings: in vivo
Hippocampus [11] = assay: Biodistribution in Wistar rat hippocampus at 40+/-4 MBq, iv after 80 mins; type: ADME, organism-based; settings: in vivo; method in brief: as §1
Plasma [12] = assay: Biodistribution in Wistar rat plasma at 40+/-4 MBq, iv after 60 mins; type: ADME, organism-based; settings: in vivo, 1 h
Striatum = assay: Biodistribution in 50 mg/kg cyclosporin A pretreated Wistar rat striatum at 27+/-2 MBq, iv after 80 mins; type: ADME, organism-based; set-up: dose 50 mg/kg, route intravenous; settings: in vivo
[13] = Biodistribution in 50 mg/kg cyclosporin A pretreated Wistar rat trachea at 27+/-2 MBq, iv after 80 mins; type: ADME, organism-based; set-up: dose 50 mg/kg, route intravenous; settings: in vivo
[14] = Biodistribution in Wistar rat red blood cells at 40+/-4 MBq, iv after 80 mins; type: ADME, organism-based, Erythrocyte; settings: in vivo
Pancreas = assay: Biodistribution in 50 mg/kg cyclosporin A pretreated Wistar rat pancreas at 27+/-2 MBq, iv after 80 mins; type: ADME, organism-based; set-up: dose 50 mg/kg, route intravenous; settings: in vivo
Rattus norvegicus = assay: AUC in 50 mg/kg cyclosporin A pretreated Wistar rat at 27+/-2 MBq, iv; type: ADME, organism-based, Plasma; set-up: dose 50 mg/kg, route intravenous; settings: in vivo
Method in brief: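 Male Wistar rats with a femoral arterial cannula placed under isoflurane. Saline or cyclosporin A (50 mg/kg, commercial solution) given via tail vein, then the [11C] tracer via penile vein. Dynamic microPET over the brain for 76 min, with 14 arterial samples to 60 min. Plasma counted in a γ counter. AUC of whole-brain or plasma SUV over 0-60 min.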

[15] = Biodistribution in 50 mg/kg cyclosporin A pretreated Wistar rat cingulate cortex at 27+/-2 MBq, iv after 80 mins; type: ADME, organism-based; set-up: dose 50 mg/kg, route intravenous; settings: in vivo; method in brief: as §2
Pons = assay: Biodistribution in Wistar rat pons at 40+/-4 MBq, iv after 80 mins; type: ADME, organism-based; settings: in vivo
[16] = Biodistribution in Wistar rat entorhinal cortex at 40+/-4 MBq, iv after 80 mins; type: ADME, organism-based; settings: in vivo; method in brief: as §1
Muscle tissue = assay: Biodistribution in 50 mg/kg cyclosporin A pretreated Wistar rat muscle at 27+/-2 MBq, iv after 80 mins; type: ADME, organism-based; set-up: dose 50 mg/kg, route intravenous; settings: in vivo

An SUV [1] of 0.36, an SUV (Lung) of 0.98 and an SUV (Plasma [2]) of 0.32 were found for COc1cc2c(cc1OC)CN(CCCC1CCCc3c(O[11CH3])cccc31)CC2 (stereo not drawn) in this work. It also gave an SUV (Kidney) of 1.45, an SUV [3] of 1.23 and an SUV [4] of 0.31. It also gave an SUV [5] of 0.37, an SUV (Brain [6]) of 2.17 and an SUV (Colon) of 1.37. It also gave an SUV (Cerebellum) of 0.99, an SUV (Hippocampus [7]) of 0.86 and an SUV (Bone) of 0.28. The SUV (Plasma [8]) was 0.29, the SUV (Duodenum) was 2.58 and the SUV (Spleen) was 1.73. For the same compound, the SUV (Brain [9]) was 0.88, the SUV [10] was 1.06 and the SUV (Hippocampus [11]) was 0.3. The SUV (Plasma [12]) was 0.34, the SUV (Striatum) was 0.87 and the SUV [13] was 0.74. It also gave an SUV [14] of 0.18, an SUV (Pancreas) of 2.91 and an AUC (Rattus norvegicus) of 97%. For the same compound, the SUV [15] was 0.88, the SUV (Pons) was 0.48 and the SUV [16] was 0.35. For the same compound, the SUV (Muscle tissue) was 0.26.
